From PubChem BioAssay
Many of the other results were omitted from the sample, so hits are more common in it than they were.
PTEN del growth – growth suppression of PTEN-null HCT116, primary screen, cell-based, CellTiter-Glo | HCT116 PTEN-null viability, 60 h; active compounds read low | viability, % at 10 µM | actives 1.2% (n = 140,000) | AID 827, 2007;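 active = viability at or below a set limit, 4 SD under the median of all tested compounds, cut at about 3.7% in these data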;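 note: PTEN knockout HCT116 line with beta catenin targeted HCT116 as companion control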
bCat KO growth – primary screen for growth suppressors in beta-catenin knockout HCT116 cells (colon tumor, human); HCT116 beta-catenin knockout viability, CellTiter-Glo, 60 h; active compounds read low; viability, % at 10 µM; actives 1.5% (n = 140,000);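 active = viability at or under a set limit, the compound median less 4 SD, cut at about 6% in these data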;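 note: 0% = Hyamine 1622 control at 20 µM and 100% = untreated cell control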
H69AR growth 86K – proliferation blockers of H69AR lung cancer cells, primary screen, cell-based, human, 86K library; H69AR lung tumor viability, ATP luminescence, 72 h; active compounds read low; actives 6% (n = 85,000); viability, % at 10 µM; AID 598, 2007;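 active = viability at or below 40%; inactive = viability above 40%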;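 note: multidrug resistant small cell line overexpressing MRP-1 efflux transporter; 100% = mean luminescence of untreated control wells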
Fibroblast inh – antiproliferative effect on LL 47 fibroblasts – human, LL 47 cells, CellTiter-Glo luminescence, primary screen; LL 47 human lung fibroblast viability, ATP luminescence; active compounds read low; viability, % at 10 µM; actives 1.1% (n = 85,000);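 active = viability at or below 50% in the single dose screen; inactive = viability above 50%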;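 note: compound exposure lasted 72 h before the ATP readout; 100% = median luminescence of untreated cell-only wells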
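Material: human lung fibroblast line LL 47, low passage; Evaluation: viability percentage against median untreated-cell control; Buffer or medium: 15% FBS in IMEM; Incubation: 72 h compound exposure at 37 °C after overnight plating; Dosing: 0.1% DMSO in all compound wells; Measured by: CellTiter-Glo luminescence.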
HUVEC inhibit – inhibitors of HUVEC proliferation, primary screen, cell-based, 384-well. CellTiter-Glo luminescence, 72 h; active compounds read low. viability, % at 10 µM (by protocol). actives 1.1% (n = 86,000);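 active = viability at or below 30%; inactive = viability above 30%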;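 note: 100% = median luminescence of DMSO-only cell control wells on each plate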
* marks the source's active call; other numbers are inactive results.

What do the screens show for `Cc1ccc(Nc2cc(C)nc3nnnn23)cc1`?
PTEN del growth: 96.8; bCat KO growth: 103.3; H69AR growth 86K: 97.2; Fibroblast inh: 101.1; HUVEC inhibit: 95.2

How did CC1=NOC(=O)/C1=C\c1ccc(-c2ccc(Cl)cc2Cl)o1 do in these assays?
PTEN del growth: 8.1; bCat KO growth: 4.7*

Results for CCC(C)NC(=O)CSc1nc2ccc(N3CCOCC3)cc2c(=O)n1CCc1ccccc1 (stereo unspecified) ?
PTEN del growth: 92.9; bCat KO growth: 81.3; H69AR growth 86K: 37.8*; Fibroblast inh: 97.2; HUVEC inhibit: 82.9

Results for CN1CCN(c2ccccc2NC(=O)c2ccc(-c3ccc(Cl)cc3Cl)o2)CC1 ?
PTEN del growth: 7.1; bCat KO growth: 5.5*; H69AR growth 86K: 31.6*; Fibroblast inh: 93.8; HUVEC inhibit: 5.8*

What do the screens show for `COc1cccc(C(=O)Nc2ccc3nc(N4CCOCC4)cc(C)c3c2)c1`?
PTEN del growth: 91.3; bCat KO growth: 91.2; H69AR growth 86K: 47.1; Fibroblast inh: 100.8; HUVEC inhibit: 79.4

What do the screens show for `CC(=O)c1sc(N2C(=O)c3oc4ccccc4c(=O)c3C2c2ccc(C)o2)nc1C` (stereo unspecified)?
H69AR growth 86K: 9.4*; Fibroblast inh: 87.1; HUVEC inhibit: 101.4

How did CCCc1nc2ccccc2c(=O)n1/N=C/c1c(C)[nH]n(-c2ccc(C)cc2)c1=O do in these assays?
PTEN del growth: 49.7; bCat KO growth: 39.1; H69AR growth 86K: 27.1*; Fibroblast inh: 87.8; HUVEC inhibit: 64.3

Results for C=CCn1c(SCc2csc(C)n2)nc2sc3c(c2c1=O)CCCC3 ?
PTEN del growth: 73.1; bCat KO growth: 66.4; H69AR growth 86K: 74.7; Fibroblast inh: 85.8; HUVEC inhibit: 60.9

How did COc1ccc(-c2cn3c(C)c(C(=O)N4CCN(c5ccc(OC)cc5)CC4)sc3n2)cc1 do in these assays?
H69AR growth 86K: 69.7; Fibroblast inh: 100.6; HUVEC inhibit: 99.7

What do the screens show for `CCOC(=O)Cn1c2c(c(=N)c3c1CCC3)CCC2`?
PTEN del growth: 92.2; bCat KO growth: 93.8; H69AR growth 86K: 95.9; Fibroblast inh: 96.1; HUVEC inhibit: 95.2

Results for O=C(CCS(=O)(=O)c1ccccc1)Nc1nc(-c2cccs2)cs1 ?
PTEN del growth: 32.4; bCat KO growth: 25.8

Results for Cc1ccc2oc3c(c(=O)c2c1)C(c1cccc(Br)c1)N(Cc1ccco1)C3=O (stereo unspecified) ?
PTEN del growth: 28.2; bCat KO growth: 56.4; H69AR growth 86K: 3.1*; Fibroblast inh: 10.5*; HUVEC inhibit: 55.6

What do the screens show for `CCOC(=O)c1c(Cc2cccc(Cl)c2)c[nH]c1C`?
PTEN del growth: 103.9; bCat KO growth: 91.1

How did COc1cccc(C2CC(c3c(-c4ccccc4)c4cc(Cl)ccc4[nH]c3=O)=NN2S(C)(=O)=O)c1OC (stereo unspecified) do in these assays?
PTEN del growth: 36.9; bCat KO growth: 54.5; H69AR growth 86K: 21.9*; Fibroblast inh: 90.8; HUVEC inhibit: 55.8

What do the screens show for `Cc1ccc2nc3c(cc2c1)c(NC(=O)c1ccccn1)nn3CC(C)C`?
PTEN del growth: 74.1; bCat KO growth: 76.2; H69AR growth 86K: 90.6; Fibroblast inh: 98.4; HUVEC inhibit: 79.0

How did COc1cc(/C=C/C(=O)c2ccc(NS(=O)(=O)c3ccc(C)cc3)cc2)ccc1OC(F)F do in these assays?
PTEN del growth: 2.9*; bCat KO growth: 4.8*

Results for CCCOc1c(OC)cccc1C1CC(=O)Nc2cc3c(cc21)OCCO3 (stereo unspecified) ?
PTEN del growth: 13.3; bCat KO growth: 11.3; H69AR growth 86K: 14.7*; Fibroblast inh: 91.2; HUVEC inhibit: 60.4

How did O=C(C#Cc1ccccc1)c1cccc([N+](=O)[O-])c1 do in these assays?
PTEN del growth: 2.1*; bCat KO growth: 2.4*; H69AR growth 86K: 1.4*; Fibroblast inh: 17.9*; HUVEC inhibit: 44.8

Results for COc1ccc(C(=O)Nc2ccc(-c3ccc(C)o3)cc2)cc1S(=O)(=O)N1CCOCC1 ?
PTEN del growth: 11.2; bCat KO growth: 5.7*; H69AR growth 86K: 21.8*; Fibroblast inh: 73.3; HUVEC inhibit: 53.3

What do the screens show for `O=c1c2ccccc2nc(SCc2ccccc2)n1Cc1ccco1`?
PTEN del growth: 90.2; bCat KO growth: 87.3; H69AR growth 86K: 93.0; Fibroblast inh: 89.1; HUVEC inhibit: 116.4

How did COc1cc(-c2nc(-c3ccc(NC(=O)c4ccc5c(c4)OCO5)cc3)no2)cc(OC)c1OC do in these assays?
PTEN del growth: 88.3; bCat KO growth: 87.3; H69AR growth 86K: 12.9*; Fibroblast inh: 73.5; HUVEC inhibit: 28.3*

Results for Cc1ccc(C(=O)c2coc3c2C(=O)C(=O)c2ccccc2-3)cc1 ?
PTEN del growth: 1.4*; bCat KO growth: 1.8*; H69AR growth 86K: 1.8*; Fibroblast inh: 47*; HUVEC inhibit: 3.5*
